This note sets out measurements from ChEMBL document CHEMBL1143412, “RSV604, a novel inhibitor of respiratory syncytial virus replication” (Antimicrob Agents Chemother, 2007).

A short description of series [1]: Cytotoxicity against RSV RSS infected human Hep2 cells up to 50 uM after 6 days by XTT assay. The following applies: hep-2, 144 h. Format: cell-based. In short, it runs like this:
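Uninfected cell-control plates run in parallel with the RSV XTT assay. HEp-2 cells at 4 × 10³ per well in DMEM/10% FBS, serial compound dilutions with 0.5% DMSO, 6 days. Viability by XTT. CC50 is the concentration giving 50% compound-induced cell death.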
A general note: Formazan colour is commonly taken as a measure of viable cells.

Series [2] deals with Respiratory syncytial virus. The experiment in a line: Drug resistance, ratio of EC50 for plaque picked RSV604-resistant RSV RSS from passage 2 to EC50 for DMSO-passaged wild type RSV RSS. Format: functional.
The test system of series [3] is Respiratory syncytial virus. The experiment in a line: Antiviral activity against RSV RSS infected human Hep2 cells assessed as reduction of viral antigen synthesis after 3 days by ELISA. Format: functional, organism-based. The following applies: HEp-2, 72 h. In short, it runs like this: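 HEp-2 cells seeded at 5 × 10³ per well in DMEM/10% FBS for 24 h, infected with RSV RSS at MOI about 0.02, serial compound dilutions for 3 days. Cells fixed and permeabilised in methanol-acetone, blocked in milk-Tween. Probed with mouse anti-RSV monoclonal then HRP anti-mouse. Developed with o-phenylenediamine/H2O2, absorbance […].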
In general terms: ELISA stands for enzyme-linked immunosorbent assay.

Series [4] deals with Respiratory syncytial virus. The experiment in a line: Antiviral activity against RSV RSS infected human Hep2 cells after 5 days by plaque reduction assay. Format: functional, organism-based. The following applies: HEp-2, 120 h. The gist of the method:
(§1)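 HEp-2 monolayers in six-well plates infected with 0.2 ml of 500 PFU/ml virus. After 2 h, overlaid with DMEM, 2% FBS, 0.6% agarose plus compound dilution series. Incubated 5 days, formaldehyde-fixed, plaques stained with methylene blue or immunostained and counted. Activity expressed as percent of plaques in untreated infected wells.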

In series [5] the test system is Respiratory syncytial virus. The experiment in a line: Antiviral activity against RSV Long infected human Hep2 cells after 5 days by plaque reduction assay. Format: functional, organism-based. The following applies: HEp-2, 120 h. In short, it runs like this: as §1
On the technique in general: Plaques are areas of infected cells; plaque reduction assays count them against a control.

The test system of series [6] is Respiratory syncytial virus. The experiment in a line: Antiviral activity against RSV RSS infected human Hep2 cells assessed as inhibition of virus-induced cell death after 6 days by XTT assay. Format: functional, organism-based. The following applies: HEp-2, 144 h. In short, it runs like this: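 HEp-2 cells seeded at 4 × 10³ per well in DMEM with 10% FBS, infected next day with RSV RSS dosed to give about 80% cytopathic effect by day 6. Serial compound dilutions (top 10 μM, 0.5% DMSO) present throughout. Viability read by XTT reduction after 6 days. EC50 taken as 50% reduction in virus-induced cell death.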

The subject of series [7] is Respiratory syncytial virus. The experiment in a line: Antiviral activity against RSV B infected human Hep2 cells after 5 days by plaque reduction assay. Format: functional, organism-based. The following applies: HEp-2, 120 h. The gist of the method:
as §1

Series [8] concerns Respiratory syncytial virus. The experiment in a line: Antiviral activity against plaque picked A-33903-resistant RSV RSS from passage 2 in human Hep2 cells by plaque reduction assay. Format: functional, organism-based. The following applies: HEp-2. The gist of the method: as §1
Series [9] can be described thus: Cytotoxicity against RSV RSS infected human Hep2 cells after 6 days by XTT assay. Format: cell-based, HEp-2.
For series [10], the system named is Respiratory syncytial virus. The experiment in a line: Antiviral activity against DMSO-passaged wild type RSV RSS infected human Hep2 cells by plaque reduction assay. The following applies: HEp-2. Format: functional, organism-based. The gist of the method:
as §1

Series [11] deals with Respiratory syncytial virus. The experiment in a line: Antiviral activity against RSV A2 infected human Hep2 cells after 5 days by plaque reduction assay. Format: functional, organism-based. The following applies: A2, HEp-2, 120 h. The gist of the method:
as §1

The nature of series [12]: Therapeutic index, CC50 for human Hep2 cells to EC50 for RSV RSS. The following applies: read-out: Ratio CC50/EC50. Format: cell-based, HEp-2. In short, it runs like this:
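Ratio of CC50 from uninfected HEp-2 XTT control plates to EC50 from RSV RSS-infected XTT plates, both read after 6 days.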

The test system of series [13] is Respiratory syncytial virus. The experiment in a line: Drug resistance, ratio of EC50 for plaque picked A-33903-resistant RSV RSS from passage 2 to EC50 for DMSO-passaged wild type RSV RSS. Format: functional.
The subject of series [14] is Respiratory syncytial virus. The experiment in a line: Antiviral activity against plaque picked RSV604-resistant RSV RSS from passage 2 in human Hep2 cells by plaque reduction assay. Format: functional, organism-based. The following applies: HEp-2. In short, it runs like this:
as §1

With `CC(=O)NC1N=C(c2ccccc2)c2ccccc2NC1=O` (stereo unspecified), the Activity entry in series [1] was “Non-toxic”. Besides, the “fold change (FC)” value is on record as greater than 12.3 in [2] and 3.1 in [13]. The EC50 – broadly, the concentration that produces a half-maximal response – turned out to be 10.1 µM in [3]; 9.7 µM in series [4]; 7.2 µM in [5]; 9.6 µM in series [6]; 3.5 µM in [7]; 27.6 µM in series [8]. For the same compound, the EC50 is 8.1 µM in series [10], 15.1 µM in [11] and greater than 100 µM in series [14]. The CC50 (usually the concentration at which the toxic effect on the cells reaches its halfway point) at 144 h in series [9] is greater than 50 µM. Besides, the selectivity ratio in series [12] is greater than 5.

For `COc1ccccc1C(=O)NC1N=C(c2ccccc2)c2ccccc2NC1=O` (stereo unspecified), the EC50 was determined as 1.1 µM in [3]; 1.4 µM in series [4]; 1.2 µM in series [5]; 3 µM in series [6]; 1.2 µM in series [11]. The compound also showed a 50% cytotoxic concentration (CC50) at 144 h in [9] greater than 50 µM. For the same compound, the selectivity ratio in series [12] was greater than 16.

On to `COc1cc([N+](=O)[O-])ccc1C(=O)N[C@H]1N=C(c2ccccc2)c2ccccc2NC1=O`, for which the concentration for a half-maximal effect (EC50) amounted to 0.5 µM in series [3]; 0.8 µM in series [4]; 0.57 µM in [5]; 0.9 µM in series [6]; 0.23 µM in [7]; 1.3 µM in [8]. The compound also came in with an EC50 in series [10] of 0.4 µM. The compound further came in with a CC50 at 144 h in series [9] greater than 50 µM. In addition, the selectivity ratio in series [12] is greater than 55. Moreover, in series [13], the “fold change (FC)” value amounted to 3.3.
